Measurements published in article PMC4773674 (Journal of Diabetes Investigation, 2015).

Tests used:
[1] = Safety: adverse events, hypoglycemic episodes, injection-site reactions; type: in vivo, Japanese patients with type 1 diabetes
In short: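 Randomized, double-blind, two-period crossover trial with once-daily […] dosing at 20.00 h for 6 days; periods separated by 7–21-day washout; insulin aspart boluses allowed. Safety end-points: AEs, injection-site reactions, ECG, vital signs, labs. Confirmed hypoglycemia: severe (ADA definition), plasma glucose <3.1 mmol/L, or full blood glucose <2.8 mmol/L.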

[2] = Serum IDeg pharmacokinetics; type: in vivo, Japanese patients with type 1 diabetes
In short: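 Serum drug levels were measured by specific sandwich ELISA. Troughs were drawn before each of 6 once-daily doses given at 20.00 h. After the last dose, samples were taken every 1–2 h to 24 h, then at 30, 36, 48, 72, 96 and 120 h. Post-hoc steady-state time was the time from first dose until troughs exceeded 90% of final plateau.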

[3] = cited from earlier work

## insulin degludec [IDeg]
[1]; 6 days of once-daily 0.4 U/kg, 22 Japanese type 1 diabetes patients
  Tolerability: well tolerated
[1]; after treatment with IDeg
  Injection-site reactions: no injection‐site reactions were recorded
  Serious AEs: No serious AEs occurred
[1]; after treatment with IDeg, all AEs mild
  Treatment-emergent AEs (other than hypoglycemia), number: three
[1]; fixed dose 0.4 U/kg
  Patients with confirmed treatment-emergent hypoglycemic episodes, number: 13 patients
[1]; fixed dose 0.4 U/kg, confirmed = severe, or plasma glucose <3.1 mmol/L
  Confirmed treatment-emergent hypoglycemic episodes, number: 93
[2]; once-daily dosing, all Japanese patients, confirmed by post-hoc analyses
  Time to steady state (trough concentrations exceeding 90% of final plateau): 2 to 3 days
[2]; steady state, 120 h = end of observation period, Japanese patients
  Time for which serum IDeg was detectable after the last dose: at least 120 h
[3]; Caucasian patients, 0.4 U/kg
  AUCτ,SS, 24-h exposure: 82,612 pmol h/L
[3]; previously shown
  Time to steady state: 2 to 3 days
